ChEMBL document CHEMBL1141657, “Synthesis, structure elucidation and identification of antitumoural properties of novel fused 1,2,4-triazine aryl derivatives” (Eur J Med Chem, 2008)
Activity calls are given as the source filed them. No cut-off for these calls is given here.

Experiments:
SiHa [1] = test: Growth inhibition of human SiHa cells assessed as BrdU incorporation at 32.6 uM after 72 hrs by spectrophotometry; assay type: functional; conditions: read-out: GI
How it was run: (§1)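 Cells were seeded at 10⁴ cells/mL and preincubated. Compounds were dissolved in DMSO and added at two fixed concentrations, then incubated for 72 h. End-point was BrdU labelling with ELISA detection, read spectrophotometrically. Result is % growth inhibition versus untreated controls. Triplicates.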

[2] = Growth inhibition of HSF cells assessed as BrdU incorporation at 32.6 uM after 72 hrs by spectrophotometry; assay type: cell-based; conditions: human, read-out: GI; how it was run: as §1
[3] = Growth inhibition of african green monkey Vero cells assessed as BrdU incorporation at 32.6 uM after 72 hrs by spectrophotometry; assay type: cell-based; conditions: chlorocebus sabaeus, read-out: GI; how it was run: as §1
[4] = Growth inhibition of human LS180 cells assessed as BrdU incorporation at 32.6 uM after 72 hrs by spectrophotometry; assay type: functional; conditions: LS180, 72 h, read-out: GI; how it was run: as §1
T47D [5] = test: Growth inhibition of human T47D cells assessed as BrdU incorporation at 32.6 uM after 72 hrs by spectrophotometry; assay type: functional; conditions: read-out: GI
How it was run: (§2)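 Each cell line was seeded at 10⁴ cells per mL and preincubated. Test agents were dissolved in DMSO, added at two examined concentrations (10 and 50 per mL by mass), and incubated for 72 h. The end-point was BrdU labeling and detection kit III read on an ELISA reader. Percent growth inhibition was calculated against untreated controls, in triplicate.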

[6] = Growth inhibition of HSF cells assessed as BrdU incorporation at 163.0 uM after 72 hrs by spectrophotometry; assay type: cell-based; conditions: human, read-out: GI; how it was run: as §1
[7] = Growth inhibition of african green monkey Vero cells assessed as BrdU incorporation at 163.0 uM after 72 hrs by spectrophotometry; assay type: cell-based; conditions: chlorocebus sabaeus, read-out: GI; how it was run: as §1
[8] = Growth inhibition of human LS180 cells assessed as BrdU incorporation at 163.0 uM after 72 hrs by spectrophotometry; assay type: functional; conditions: LS180, 72 h, read-out: GI; how it was run: as §1
SiHa [9] = test: Growth inhibition of human SiHa cells assessed as BrdU incorporation at 163.0 uM after 72 hrs by spectrophotometry; assay type: functional; conditions: read-out: GI; how it was run: as §1
T47D [10] = test: Growth inhibition of human T47D cells assessed as BrdU incorporation at 163.0 uM after 72 hrs by spectrophotometry; assay type: functional; conditions: read-out: GI; how it was run: as §2
LS180 = test: Induction of DNA damage in human LS180 cells at 32.6 uM by pulsed field gel electrophoresis; assay type: functional, cell-based
How it was run: (§3)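 After treatment at 32.6, cells were washed twice with PBS. DNA was isolated with lysing buffer plus proteinase K, then purified. Cells were prepared as agarose plugs and run by pulsed field electrophoresis on a 1% agarose gel containing propidium iodide, at 120 V for 1.5 h at room temperature. Experiments were repeated three times.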

SiHa [11] = test: Induction of DNA damage in human SiHa cells at 32.6 uM by pulsed field gel electrophoresis; assay type: functional, cell-based; how it was run: as §3
T47D [12] = test: Induction of DNA damage in human T47D cells at 32.6 uM by pulsed field gel electrophoresis; assay type: functional, cell-based; how it was run: as §3
[13] = Induction of apoptosis in HSF cells after 72 hrs by annexin V-propidium iodide based assay; assay type: cell-based; conditions: human
How it was run: (§4)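 Cells were exposed for 72 h, then stained with an annexin V-FITC/propidium iodide detection kit. Apoptotic cells were counted by confocal microscopy using a 460–490 nm filter: yellow nuclei were early apoptosis, red were late, and unstained cells were living. 1000 cells were analysed per measurement, three independent measurements in all. Results are mean ± SD.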

T47D [14] = test: Induction of apoptosis in human T47D cells after 72 hrs by annexin V-propidium iodide based assay; assay type: functional; how it was run: as §4
[15] = Cytotoxicity against HSF cells assessed as cell viability at 1 uM after 24 hrs by MTT assay relative to control; assay type: cell-based; conditions: human, read-out: Activity
How it was run: (§5)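 Normal human skin fibroblasts (HSF, primary line) were exposed to DMSO-dissolved compound for 24 h. Viability was read by MTT tetrazolium reduction and expressed against untreated control set at 100%.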

[16] = Cytotoxicity against HSF cells assessed as cell viability at 50 uM after 24 hrs by MTT assay relative to control; assay type: cell-based; conditions: human, read-out: Activity; how it was run: as §5
[17] = Cytotoxicity against HSF cells assessed as cell viability at 100 uM after 24 hrs by MTT assay relative to control; assay type: cell-based; conditions: human, read-out: Activity; how it was run: as §5
Jurkat [18] = test: Cytotoxicity against human Jurkat cells assessed as cell viability at 1 uM after 24 hrs by MTT assay relative to control; assay type: functional; conditions: read-out: Activity
How it was run: (§6)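 Jurkat T-cell leukaemia line grown in RPMI 1640 with 10% FBS, 2 mM L-glutamine and gentamycin at 37 °C, 5% CO2, kept in log phase. Compounds were dissolved in DMSO and applied for 24 h. Cells were washed in HEPES-buffered medium (pH 7.4) and given MTT at 0.5 mg/mL for 45 min at 37 °C. Formazan was dissolved in DMSO and read at 570 nm. Viability is % of control, from three independent measurements.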

Jurkat [19] = test: Cytotoxicity against human Jurkat cells assessed as cell viability at 50 uM after 24 hrs by MTT assay relative to control; assay type: functional; conditions: read-out: Activity; how it was run: as §6
Jurkat [20] = test: Cytotoxicity against human Jurkat cells assessed as cell viability at 100 uM after 24 hrs by MTT assay relative to control; assay type: functional; conditions: read-out: Activity; how it was run: as §6
[21] = Growth inhibition of human LS180 cells assessed as BrdU incorporation after 72 hrs by spectrophotometry; assay type: functional, cell-based; conditions: LS180, 72 h
How it was run: (§7)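 Cancer cells were seeded at 10⁴ cells/mL, preincubated, then exposed for 72 h to DMSO-dissolved compound. Growth was read by BrdU labelling with ELISA spectrophotometry. IC50 was taken from 72 h dose–survival curves. Triplicates.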

SiHa [22] = test: Growth inhibition of human SiHa cells assessed as BrdU incorporation after 72 hrs by spectrophotometry; assay type: functional, cell-based; how it was run: as §7
T47D [23] = test: Growth inhibition of human T47D cells assessed as BrdU incorporation after 72 hrs by spectrophotometry; assay type: functional, cell-based; how it was run: as §7
Jurkat [24] = test: Cytotoxicity against human Jurkat cells assessed as decrease in cell viability after 24 hrs by MTT assay; assay type: functional, cell-based
How it was run: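 Jurkat cells grown in RPMI 1640/10% FBS at 37 °C, 5% CO2, with 24 h exposure to DMSO-dissolved compound. Read-out was MTT reduction: 0.5 mg/mL in HEPES-buffered medium for 45 min, formazan in DMSO, absorbance at 570 nm. IC50 was taken from 24 h dose–survival curves.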

Q: Which inhibition of growth at 32.6 µM (SiHa [1]) does the source give for `NNC(=O)c1nnc2n(c1=O)CCN2c1cccc(Cl)c1` here?
A: Its inhibition of growth at 32.6 µM is 45%.

Q: And the inhibition at 72 h, 32.6 µM [2]?
A: Its inhibition at 72 h, 32.6 µM is 0%.

Q: What about the inhibition at 72 h, 32.6 µM [3] of the same compound?
A: Its inhibition at 72 h, 32.6 µM is 20%.

Q: What about the inhibition of growth at 32.6 µM [4] of the same compound?
A: The inhibition of growth at 32.6 µM was 42%.

Q: And the inhibition of growth at 32.6 µM (T47D [5])?
A: The inhibition of growth at 32.6 µM was 26%.

Q: What about the inhibition at 72 h, 163 µM [6] of the same compound?
A: The inhibition at 72 h, 163 µM was 0%.

Q: What about the inhibition at 72 h, 163 µM [7] of the same compound?
A: Its inhibition at 72 h, 163 µM is 29%.

Q: And the inhibition of growth at 163 µM [8]?
A: The inhibition of growth at 163 µM was 54%.

Q: And the inhibition of growth at 163 µM (SiHa [9])?
A: The inhibition of growth at 163 µM was 63%.

Q: What about the inhibition of growth at 163 µM (T47D [10]) of the same compound?
A: Its inhibition of growth at 163 µM is 40%.

Q: And the Activity (LS180)?
A: The Activity was “Active”.

Q: What about the Activity (SiHa [11]) of the same compound?
A: Its Activity is “Active”.

Q: And the Activity (T47D [12])?
A: Its Activity is “Active”.

Q: And the Activity [13]?
A: Its Activity is 1%.

Q: What about the Activity (T47D [14]) of the same compound?
A: Its Activity is 8.5%.

Q: What about the viability at 24 h, 1 µM [15] of the same compound?
A: The viability at 24 h, 1 µM was 108%.

Q: What about the viability at 24 h, 50 µM [16] of the same compound?
A: The viability at 24 h, 50 µM was 113%.

Q: And the viability at 24 h, 100 µM [17]?
A: The viability at 24 h, 100 µM was 105%.

Q: What about the viability at 1 µM (Jurkat [18]) of the same compound?
A: The viability at 1 µM was 100%.

Q: What about the viability at 50 µM (Jurkat [19]) of the same compound?
A: Its viability at 50 µM is 116%.

Q: What about the viability at 100 µM (Jurkat [20]) of the same compound?
A: The viability at 100 µM was 115%.

Q: And the IC50 [21]?
A: Its IC50 is greater than 100 µM.

Q: And the IC50 (SiHa [22])?
A: Its IC50 is 75.4 µM.

Q: And the IC50 (T47D [23])?
A: The IC50 was greater than 100 µM.

Q: What about the IC50 (Jurkat [24]) of the same compound?
A: Its IC50 is greater than 100 µM.
